MEKK2mut PB1 HTS: MEK5 binding signal on mutant MEKK2 PB1, primary screen, biochemical, multiplex bead flow cytometry, Alexa488-MEK5. Alexa488-MEK5 binding to MEKK2 mutant. percent response, % at 10 µM. hit rate 0.35% among 290,000. AID 1530, 2009; in the data active means percent response above about 24%, passing the limit was not always enough
VIM-2 inh: VIM-2 metallo-beta-lactamase inhibitors, primary screen, biochemical, epi-absorbance readout, Pseudomonas aeruginosa enzyme; purified VIM-2, nitrocefin hydrolysis, epi-absorbance fluorescence; inhibition, % at 5.6 µM; hit rate 0.89% among 290,000; AID 1527, 2009;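 active means inhibition above the mean of all tested compounds plus 3 SD, cutoff set per screening run, cut at about 7.5% in these data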;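 further: red hydrolysis product quenches plate fluorescence so inhibitors raise well fluorescence; 0% = enzyme with DMSO and 100% = DMSO without enzyme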
IMP-1 inh: IMP-1 metallo-beta-lactamase inhibitors, primary screen, biochemical, epi-absorbance readout, Pseudomonas aeruginosa enzyme; hit rate 0.45% among 290,000; purified IMP-1, nitrocefin hydrolysis, epi-absorbance fluorescence; inhibition, % at 5.6 µM; metallo-beta-lactamase IMP-1 (Pseudomonas aeruginosa); AID 1556, 2009;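 active means inhibition above the mean plus 3 SD of all compounds in the same screening run, cut at about 4.5% in these data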;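 further: 0% = IMP-1 with DMSO and 100% = DMSO wells lacking enzyme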
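System – purified recombinant IMP-1 beta-lactamase · Input – IMP-1 dispensed at 0.2 nM · Timing – 15 min preincubation plus 25 min reaction at 25 °C · Signal – Epi-absorbance fluorescence, 480 nm excitation, 530 nm emission · Measure – percent IMP-1 inhibition derived from blank-referenced optical density · Controls – Enzyme-plus-DMSO low control, enzyme-free DMSO high control · Replication – singlicate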
MEKK3 PB1 HTS: modulators of MEKK3-MEK5 PB1 binding, primary screen, biochemical, wildtype MEKK3, multiplex bead flow cytometry, Alexa488-MEK5. Mitogen-activated protein kinase kinase kinase 3 (Homo sapiens), Q99759. bead-based flow cytometry, Alexa488-MEK5 binding to MEKK3; actives lie on both sides; 0 = blocked by unlabeled MEK5, 100 = vehicle. binding response (% of control), % at 10 µM. hit rate 1.4% among 290,000. AID 1529, 2009;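 active means binding response more than 3 SD above or below the average of its plate-row segment, actives on both sides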;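 further: Alexa488 bead fluorescence after subtracting the streptavidin-only scavenger bead signal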
Target sequence (Q99759 whole entry, looked up): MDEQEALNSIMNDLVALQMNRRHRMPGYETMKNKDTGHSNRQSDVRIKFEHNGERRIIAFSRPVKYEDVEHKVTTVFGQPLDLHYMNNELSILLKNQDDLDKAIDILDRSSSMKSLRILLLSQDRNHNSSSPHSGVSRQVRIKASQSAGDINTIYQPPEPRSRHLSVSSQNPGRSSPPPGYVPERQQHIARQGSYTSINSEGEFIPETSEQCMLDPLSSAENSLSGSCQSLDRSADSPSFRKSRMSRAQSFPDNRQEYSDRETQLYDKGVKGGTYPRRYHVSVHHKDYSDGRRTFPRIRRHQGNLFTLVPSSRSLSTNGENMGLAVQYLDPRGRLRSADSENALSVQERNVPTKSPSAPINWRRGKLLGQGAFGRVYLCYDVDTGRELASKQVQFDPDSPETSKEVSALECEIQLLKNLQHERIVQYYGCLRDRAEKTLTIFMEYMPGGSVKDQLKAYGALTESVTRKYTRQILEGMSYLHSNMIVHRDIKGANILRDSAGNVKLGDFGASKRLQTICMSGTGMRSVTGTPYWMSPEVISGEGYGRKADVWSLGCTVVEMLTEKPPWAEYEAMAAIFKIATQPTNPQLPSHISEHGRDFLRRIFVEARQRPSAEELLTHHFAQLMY
MEKK2wt PB1 HTS: modulators of MEK5 binding to wildtype MEKK2, primary screen, biochemical, multiplex bead flow cytometry, Alexa488-MEK5 | Mitogen-activated protein kinase kinase kinase 2 (Homo sapiens), Q9Y2U5 | Alexa488-MEK5 binding to MEKK2 WT; actives lie on both sides | binding response (% of control), % at 10 µM | hit rate 1.1% among 290,000 | AID 1531, 2009; in the data active means binding response below about 67% or above about 130%
MEKK2wt confirm: modulators of MEK5 binding to wildtype MEKK2, confirmation, biochemical, single concentration, multiplex bead flow cytometry; shares compounds with MEKK3 PB1 HTS; Alexa488-MEK5 binding to MEKK2 WT; actives lie on both sides; binding response (% of control), % at 10 µM; hit rate 2.4% among 5,900; in the data active means binding response below about 16% or above about 210%; inactive means in between
MEKK2mut-MEK5: mutant MEKK2 PB1-MEK5 binding signal retest – biochemical, single concentration, multiplex bead flow cytometry, confirmation | shares compounds with MEKK3 PB1 HTS | Alexa488-MEK5 binding to MEKK2 mutant | percent response, % at 10 µM | hit rate 2% among 5,900 | AID 1893, 2009; in the data active means percent response mostly above about 71%, no sharp cut-off; inactive means mostly below about 38%;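 further: higher means compound restores mutant binding toward wildtype level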
MEKK3-MEK5 inh: MEKK3 wild-type PB1 binding to MEK5, inhibitors, confirmation, biochemical, bead multiplex flow cytometry, single concentration, wildtype | hit rate 1.8% among 5,900 | binding response (% of control), % at 10 µM | AID 1894, 2009 | shares compounds with MEKK3 PB1 HTS | Alexa488-MEK5 binding to MEKK3; stronger effect = lower value;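 active means binding response below 72% of control, or above a set upper limit, though filed actives all read lower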;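 further: 100% = DMSO only wells and 0% = binding blocked by excess unlabeled MEK5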
Active calls of the source: *; · = no result shown; [ ] = remark or other dose. Only some compounds are listed: those with a hit (about 3.4% of all), similar ones and a draw of the others.

SMILES	MEKK2mut PB1 HTS	VIM-2 inh	IMP-1 inh	MEKK3 PB1 HTS	MEKK2wt PB1 HTS	MEKK2wt confirm	MEKK2mut-MEK5	MEKK3-MEK5 inh
CN(C)CCOC(=O)c1ccc2[nH]c3c(c2c1)CSCC3	39.0	3.6	-0.9	108.0	194.0*	102.0	-4.0	104.0
COc1ccccc1NC1=C(Cl)C(=O)N(C2CCCCC2)C1=O	·	-2.8	-2.5	·	·	·	·	·
COC(=O)c1ccc(OC(=O)c2cccnc2)cc1	0.0	-2.5	-3.4	128.0*	106.0	97.0	-7.0	95.0
COc1ccc(C)cc1Nc1n[n+](-c2ccccc2)c(-c2ccc(SC)cc2)s1	29.0*	-4.9	-4.8	105.0	128.0	121.0	9.0	101.0
O=C(O)C12CC3CC(C1)CC(n1ncc(N4CCN(c5ccccc5)CC4)c(Cl)c1=O)(C3)C2	-1.0	-2.6	-0.1	145.0*	102.0	106.0	2.0	104.0
N#C/C(=C/c1ccc(-c2ccc(S(N)(=O)=O)cc2)o1)c1nc2ccccc2s1	45.0	-1.4	-0.9	63.0*[inhibitor]	28.0*[inhibitor]	96.0	3.0	103.0
CCN(CC)c1ccc(C=C(c2nnnn2-c2ccc(C)cc2)c2nnnn2-c2ccc(C)cc2)cc1	1.0	-3.3	52.1*	131.0*	102.0	95.0	2.0	104.0
CCn1c(SCC(=O)O)nc2sc3c(c2c1=O)CCC3	-9.0	-1.7	-1.4	1.0*[inhibitor]	-1.0*[inhibitor]	96.0	-6.0	101.0
c1ccc(Nc2nc(Nc3ccccc3)nc(N3CCNCC3)n2)cc1	12.0	4.0	-0.4	111.0	154.0*	136.0	20.0	106.0
O=c1c(Cl)c(NS(=O)(=O)c2ccccc2)cnn1-c1ccccc1	21.0	-1.5	-3.4	110.0	110.0	·	·	·
CCC(=O)Nc1ccc2c(c1)ncn2C	-5.0	-1.2	-4.1	75.0*[inhibitor]	81.0	108.0	1.0	103.0
Cc1sc2nc(SCC(N)=O)n(-c3ccccc3)c(=O)c2c1C	-8.0	-2.5	-1.3	93.0	88.0	·	·	·
CN(C)/C=N/c1nc2nccc(-c3ccc(Cl)cc3)n2n1	-7.0	-0.5	0.3	93.0	91.0	·	·	·
COc1ccccc1N(CC(=O)NCC1CCCO1)C(=O)CNS(=O)(=O)c1ccc(Cl)cc1 (configuration not stated)	28.0	-1.3	-4.0	128.0*	122.0	100.0	0.0	98.0
Cc1ccc(CNC(=O)Cn2ccc3ccccc3c2=O)o1	-11.0	-3.0	-0.6	0.0*[inhibitor]	-3.0*[inhibitor]	98.0	9.0	102.0
CC(C)CNC(=O)CN(c1ccccc1)S(=O)(=O)c1ccccc1[N+](=O)[O-]	-8.0	-0.1	-0.8	96.0	93.0	·	·	·
Cc1ccc(C(OC(=O)c2ccco2)C(=O)NC(C)(C)C)cc1 (configuration not stated)	5.0	-4.2	-3.8	103.0	103.0	·	·	·
CN1CCC(=O)N([C@H](CSc2ccccc2)c2ccccc2)CC1	0.0	2.0	-0.6	101.0	109.0	·	·	·
O=C(CSc1n[nH]c(=O)n1C1CC1)N1N=C(c2ccc(Cl)cc2)CC1c1ccco1 (configuration not stated)	6.0	1.1	-1.8	106.0	109.0	·	·	·
CC1NC(=O)NC1CCCCCC(=O)NCCc1ccccc1 (configuration not stated)	-21.0	0.6	-0.2	1.0*[inhibitor]	-2.0*[inhibitor]	111.0	3.0	104.0
CC(C)OC(=O)c1c(NC(=O)C2CC=CCC2C(=O)O)sc2c1CCCCC2 (configuration not stated)	9.0	-1.3	1.9	106.0	110.0	·	·	·
COc1ccc(-c2noc(CN(C(=O)C(C)(C)C)C(C)C)n2)cc1	25.0*	-1.9	-2.5	118.0	114.0	98.0	-3.0	100.0
CCCCCCCCN1[C@@H](CC(=O)OCC)c2cc(F)ccc2S1(=O)=O	4.0	·	·	104.0	106.0	·	·	·
Cc1cc(Cl)ccc1OCC(=O)NCCCn1ccnc1	3.0	-7.5	-2.5	118.0	110.0	·	·	·
CCc1nc(SCC(=O)N2CCOCC2)c2c(=O)n(C)c(=O)n(C)c2n1	6.0	0.7	-1.8	112.0	111.0	·	·	·
SMILES	MEKK2mut PB1 HTS	VIM-2 inh	IMP-1 inh	MEKK3 PB1 HTS	MEKK2wt PB1 HTS	MEKK2wt confirm	MEKK2mut-MEK5	MEKK3-MEK5 inh
Cc1n[nH]c(=O)nc1NCc1ccc(Cl)cc1	5.0	1.0	-2.6	104.0	108.0	·	·	·
CC(NC(=O)C1CCN(S(=O)(=O)c2ccc3nc4c(c(C(=O)O)c3c2)CCCC4)CC1)c1ccccc1 (configuration not stated)	0.0	-2.6	0.5	99.0	95.0	·	·	·
COC(=O)c1nc(-n2nc(C)cc2C)ccc1Cl	3.0	-1.3	-0.1	101.0	105.0	·	·	·
COC(=O)CCC(=O)OC1(C)C(=O)C2=CN(CCN3CCOCC3)C(c3ccc(OC)cc3)=CC2=C(Br)C1=O (configuration not stated)	4.0	·	·	127.0	149.0*	100.0	0.0	100.0
Cc1ccc(NC(=O)COC(=O)C2(c3ccc(Cl)cc3)CCCC2)cc1	1.0	-1.4	-4.6	153.0*	121.0	103.0	3.0	103.0
CC(=O)c1ccc(-n2c(CCC(=O)O)ccc2-c2cccs2)cc1	3.0	-0.3	-2.0	101.0	103.0	·	·	·
COc1ccc(N(CC(=O)NCc2ccc3c(c2)OCO3)C(=O)CCC(=O)Nc2ccccn2)cc1	-7.0	-4.9	-3.5	108.0	104.0	·	·	·
CCN1CCN(Cc2c(O)ccc3c2O/C(=C\C=C\c2ccccc2OC)C3=O)CC1	0.0	4.7	27.6*	133.0*	95.0	92.0	-3.0	97.0
Cn1c(=O)c2sccc2n2c(CCCC(=O)N3CCCCC3)nnc12	5.0	0.1	-2.2	101.0	102.0	·	·	·
Nn1cnnc1N/N=C\c1ccc(-c2ccccc2[N+](=O)[O-])o1	0.0	-3.0	-1.8	156.0*	106.0	97.0	-1.0	101.0
CCN1CCN(Cc2ccc(NC(=O)c3ccc(C)c(NC(=O)c4cccc5[nH]ccc45)c3)cc2C(F)(F)F)CC1	74.0*	·	·	106.0	124.0	187.0	55.0	100.0

Screening data from PubChem.
